Calls of active or inactive are those of the source. No cut-off for these calls is given here.
Tests used:
[1] = target: T1, Retinoic acid receptor RXR-alpha (Homo sapiens) (UniProt P19793); assay: Activation of RXRalpha in human KM12C cells assessed as increase in p21 (WAF1/CIP1) protein expression at 25 to 50 uM incubated for 15 hrs by Western blot analysis; assay type: cell-based
T1 sequence (whole entry): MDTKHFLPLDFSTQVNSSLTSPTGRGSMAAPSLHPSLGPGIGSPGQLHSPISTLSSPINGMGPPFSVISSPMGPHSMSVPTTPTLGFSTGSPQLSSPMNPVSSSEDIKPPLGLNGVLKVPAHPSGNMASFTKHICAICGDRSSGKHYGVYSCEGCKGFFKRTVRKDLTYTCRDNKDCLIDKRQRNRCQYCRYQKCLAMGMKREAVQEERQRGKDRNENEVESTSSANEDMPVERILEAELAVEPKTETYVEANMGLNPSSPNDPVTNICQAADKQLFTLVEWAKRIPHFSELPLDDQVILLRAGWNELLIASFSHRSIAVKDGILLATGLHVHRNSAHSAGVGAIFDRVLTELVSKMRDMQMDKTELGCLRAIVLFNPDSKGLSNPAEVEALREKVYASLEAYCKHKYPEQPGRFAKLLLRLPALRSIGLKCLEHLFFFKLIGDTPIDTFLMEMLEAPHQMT

[2] = target: T1, Retinoic acid receptor RXR-alpha (Homo sapiens); assay: Activation of RXRalpha in human HCT116 cells assessed as increase in p21 (WAF1/CIP1) protein expression at 30 to 60 uM incubated for 15 hrs by Western blot analysis; assay type: cell-based; conditions: HCT-116
[3] = target: T1, Retinoic acid receptor RXR-alpha (Homo sapiens); assay: Activation of RXRalpha in human HCT116 cells assessed as reduction in Cdc2 mRNA expression at 30 to 60 uM incubated for 15 hrs by real-time PCR analysis; assay type: cell-based; conditions: HCT-116
[4] = Toxicity in BALB/c mouse xenografted with human KM12C cells assessed as effect on biochemical parameter by measuring IBIL level at 100 mg/kg, ig dosed daily for 15 days by automatic chemistry analyzer based analysis (reference value: 0.55 +/- 0.096 umol/L); assay type: organism-based; conditions: in vivo, po, 360 h
[5] = system: HCT-116; assay: Inhibition of cell proliferation of human HCT116 cells incubated for 15 hrs by MTT assay; assay type: functional, cell-based; conditions: HCT-116, 15 h
Summary of the method: (§1)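 Cells plated at 1×10⁴ per well, incubated overnight at 37 °C, then exposed to a concentration series for 15 h. MTT (5 mg/mL stock) added for 4 h at 37 °C. Formazan dissolved in DMSO and absorbance read at 570 nm. IC50 derived from the dose-response curve.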

[6] = target: T1, Retinoic acid receptor RXR-alpha (Homo sapiens); assay: Activation of RXRalpha (unknown origin) expressed in human KM12C cells co-expressing beta-catenin assessed as induction of RXRalpha interaction with beta-catenin at 25 to 50 uM incubated for 15 hrs by mammalian two-hybrid assay; assay type: cell-based
Summary of the method: (§2)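 Mammalian two-hybrid: cells co-transfected by lipofection with pBIND-β-catenin/S33Y plus pACT-RXRα (RXRα–β-catenin) or pACT-c-Cbl (β-catenin–c-Cbl); 20 h after transfection, compound added for 15 h; cells lysed in passive lysis buffer, 4 °C, 1 h; firefly and Renilla luciferase read by dual-luciferase kit.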

[7] = target: T1, Retinoic acid receptor RXR-alpha (Homo sapiens); assay: In-vivo activation of RXRalpha in BALB/c mouse xenografted with human KM12C cells assessed as reduction in c-Myc mRNA expression at 100 mg/kg, ig dosed daily for 15 days by real-time PCR analysis; assay type: functional, organism-based
Summary of the method: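 KM12C cells (1×10^6 per mouse in 100 μL HBSS) injected subcutaneously into both flanks of nude mice; after seven days, randomized to three groups, dosed intragastrically once daily for 15 days with vehicle (CMC-Na) or 100 mg/kg compound; mice euthanized and tumors removed for analysis.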

[8] = target: T1, Retinoic acid receptor RXR-alpha (Homo sapiens); assay: Activation of RXRalpha in human KM12C cells assessed as inhibition of Wnt/beta-catenin-dependent transcriptional activity at 25 to 50 uM incubated for 15 hrs by TOP/FOP luciferase assay; assay type: cell-based
Summary of the method: (§3)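 TOP/FOP reporter: cells co-transfected by lipofection with pRL-TK plus TOPflash or FOPflash; compound added 20 h after transfection for 15 h; passive lysis at 4 °C, 1 h; firefly and Renilla luciferase measured by dual-luciferase assay.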

[9] = target: T1, Retinoic acid receptor RXR-alpha (Homo sapiens); assay: Activation of RXRalpha in human HCT116 cells assessed as inhibition of Wnt/beta-catenin-dependent transcriptional activity at 30 to 60 uM incubated for 15 hrs by TOP/FOP luciferase assay; assay type: cell-based; conditions: HCT-116; summary of the method: as §3
[10] = system: KM12C; assay: Inhibition of cell proliferation of human KM12C cells incubated for 15 hrs by MTT assay; assay type: functional, cell-based; summary of the method: as §1
[11] = target: T1, Retinoic acid receptor RXR-alpha (Homo sapiens); assay: Activation of RXRalpha in human SW620 cells assessed as increase in p21 (WAF1/CIP1) protein expression at 40 to 80 uM incubated for 15 hrs by Western blot analysis; assay type: cell-based; conditions: SW-620
[12] = target: T1, Retinoic acid receptor RXR-alpha (Homo sapiens); assay: Activation of RXRalpha in human SW620 cells assessed as induction of beta-catenin protein degradation at 40 to 80 uM incubated for 15 hrs by Western blot analysis; assay type: cell-based; conditions: SW-620
[13] = Bioavailability in Sprague-Dawley rat at 100 mg/kg, ig measured after 0.083 to 36 hrs by LC-MS/MS analysis; assay type: ADME, organism-based; conditions: in vivo, po
Summary of the method: (§4)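 SD rats (200 ± 20 g) randomized to three groups; single intragastric dose of 100 mg/kg or vehicle (0.5% CMC-Na). Tail-vein blood (0.5 mL) drawn at 0.083, 0.25, 0.5, 1, 2, 4, 8, 12, 24 and 36 h. Plasma separated by centrifugation at 2000 rpm for 10 min, frozen at -80 °C, then quantified by LC-MS/MS.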

[14] = target: T1, Retinoic acid receptor RXR-alpha (Homo sapiens); assay: Activation of RXRalpha in human SW620 cells assessed as reduction in c-Myc protein expression at 40 to 80 uM incubated for 15 hrs by Western blot analysis; assay type: cell-based; conditions: SW-620
[15] = target: T1, Retinoic acid receptor RXR-alpha (Homo sapiens); assay: Activation of RXRalpha in human KM12C cells assessed as reduction in c-Myc mRNA expression at 25 to 50 uM incubated for 15 hrs by real-time PCR analysis; assay type: cell-based
[16] = target: T1, Retinoic acid receptor RXR-alpha (Homo sapiens); assay: In-vivo activation of RXRalpha in BALB/c mouse xenografted with human KM12C cells assessed as increase in p21 (WAF1/CIP) protein expression at 100 mg/kg, ig dosed daily for 15 days by immunohistochemistry analysis; assay type: functional, organism-based
[17] = Cmax in Sprague-Dawley rat at 100 mg/kg, ig measured after 0.083 to 36 hrs by LC-MS/MS analysis; assay type: ADME, organism-based; parameters: dose 100 mg/kg, route intragastric; conditions: in vivo, po; summary of the method: as §4
[18] = Toxicity in BALB/c mouse xenografted with human KM12C cells assessed as effect on biochemical parameter by measuring ALP level at 100 mg/kg, ig dosed daily for 15 days by automatic chemistry analyzer based analysis (reference value: 76.53 +/- 4.31 U/L); assay type: organism-based; conditions: in vivo, po, 360 h
[19] = target: T1, Retinoic acid receptor RXR-alpha (Homo sapiens); assay: Activation of RXRalpha (unknown origin) expressed in human KM12C cells co-expressing beta-catenin and c-Cbl assessed as induction of beta-caten interaction with c-Cbl at 25 to 50 uM incubated for 15 hrs by mammalian two-hybrid assay; assay type: cell-based; summary of the method: as §2
[20] = target: T1, Retinoic acid receptor RXR-alpha (Homo sapiens); assay: Activation of RXRalpha in human KM12C cells assessed as induction of beta-catenin protein degradation at 25 to 50 uM incubated for 15 hrs by Western blot analysis; assay type: cell-based

Row | Compound | Activity [1] | Activity [2] | Activity [3] | Activity [4] [µmol/L] | IC50 [5] [µM] | Activity [6] | Activity [7] | Activity [8] | Activity [9] | IC50 [10] [µM] | Activity [11] | Activity [12] | bioavailability [13] [%] | Activity [14] | Activity [15] | Activity [16] | Activity [18] [U/L] | Activity [19] | Activity [20] | also measured
1 | COc1ccc2cc3[n+](cc2c1OC)CCc1cc2c(cc1-3)OCO2.[Cl-] [BERBERINE CHLORIDE] | Active | Active | Active | 0.4 | 83.1 | Active | Active | Active | Active | 76.3 | Active | Active | 0.544 | Active | Active | Active | 71.28 | Active | Active | Cmax [17]: 2.893 ng/mL
2 | COc1ccc2c(c1)CC[n+]1cc3c(OC)cccc3cc1-2.[Cl-] | Active | Active | Active | 0.52 | 27.2 | Active | Active | Active | Active | 31.1 | Active | Active | 14.2 | Active | Active | Active | 78.35 | Active | Active | Cmax ([17]; Sprague-Dawley, read-out: Cmax): 486 ng/mL
